From ChEMBL document CHEMBL1124955, “2-substituted-1-naphthols as potent 5-lipoxygenase inhibitors with topical antiinflammatory activity” (J Med Chem, 1990)

Tests used:
Mus musculus [1] = experiment: percentage inhibition of the mouse arachidonic acid induced ear edema assay (AA) (Dose is 100 ug/ear); assay type: functional
In short: (§1)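 Groups of 10 male CF1 mice (18–20 g). Compound in acetone is applied topically to both ears just before 1 mg arachidonic acid in acetone is applied to one ear; the other ear serves as control. Mice are killed 60 min later and 6-mm ear punches weighed; swelling is the weight difference. %Inhibition = [(C−T)/C]×100, with Student's t test.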

Cyclooxygenase = target: T1, Cyclooxygenase (Bos taurus, UniProt O62664+O62698); experiment: In vitro inhibition of Prostaglandin G/H synthase in BSV cell line.; assay type: cell-based
T1 sequence (O62664 whole entry): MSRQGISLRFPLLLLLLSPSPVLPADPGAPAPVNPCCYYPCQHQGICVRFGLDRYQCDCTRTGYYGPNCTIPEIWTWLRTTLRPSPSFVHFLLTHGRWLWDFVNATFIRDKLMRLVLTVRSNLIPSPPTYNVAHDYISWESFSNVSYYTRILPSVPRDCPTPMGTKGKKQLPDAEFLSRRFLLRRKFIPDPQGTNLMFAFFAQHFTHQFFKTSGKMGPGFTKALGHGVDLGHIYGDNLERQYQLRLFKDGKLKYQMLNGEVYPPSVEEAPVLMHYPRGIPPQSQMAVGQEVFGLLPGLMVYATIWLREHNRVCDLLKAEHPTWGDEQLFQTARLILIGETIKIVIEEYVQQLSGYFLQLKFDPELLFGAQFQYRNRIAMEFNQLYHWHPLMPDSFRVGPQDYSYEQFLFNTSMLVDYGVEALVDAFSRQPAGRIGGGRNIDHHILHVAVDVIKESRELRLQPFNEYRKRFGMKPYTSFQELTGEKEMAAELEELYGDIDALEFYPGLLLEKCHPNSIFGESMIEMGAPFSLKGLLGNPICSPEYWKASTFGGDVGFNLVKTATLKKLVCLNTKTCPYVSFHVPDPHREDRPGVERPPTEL
T1 sequence (O62698 whole entry): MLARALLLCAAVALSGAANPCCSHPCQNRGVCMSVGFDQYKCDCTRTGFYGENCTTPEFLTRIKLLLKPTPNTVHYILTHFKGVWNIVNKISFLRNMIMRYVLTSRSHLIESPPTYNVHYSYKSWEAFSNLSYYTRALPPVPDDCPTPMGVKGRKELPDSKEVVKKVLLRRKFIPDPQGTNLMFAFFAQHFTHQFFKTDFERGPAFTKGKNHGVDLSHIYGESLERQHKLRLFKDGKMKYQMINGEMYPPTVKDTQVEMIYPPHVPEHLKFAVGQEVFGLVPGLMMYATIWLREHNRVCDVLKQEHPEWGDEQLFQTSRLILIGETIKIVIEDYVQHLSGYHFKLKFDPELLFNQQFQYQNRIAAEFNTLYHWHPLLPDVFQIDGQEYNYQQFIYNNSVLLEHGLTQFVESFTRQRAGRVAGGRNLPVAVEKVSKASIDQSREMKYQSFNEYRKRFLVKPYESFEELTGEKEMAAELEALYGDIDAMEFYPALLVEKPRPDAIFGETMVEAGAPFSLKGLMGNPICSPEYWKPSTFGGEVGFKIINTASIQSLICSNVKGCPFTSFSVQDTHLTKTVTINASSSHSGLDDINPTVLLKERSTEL

[2] = target: T2, Polyunsaturated fatty acid 5-lipoxygenase (Rattus norvegicus, UniProt P12527); experiment: Ability to inhibit 5-lipoxygenase by using a crude preparation of the cytosolic enzyme from the rat basophilic leukemia (RBL-1) cell line; assay type: cell-based
T2 sequence (P12527 whole entry): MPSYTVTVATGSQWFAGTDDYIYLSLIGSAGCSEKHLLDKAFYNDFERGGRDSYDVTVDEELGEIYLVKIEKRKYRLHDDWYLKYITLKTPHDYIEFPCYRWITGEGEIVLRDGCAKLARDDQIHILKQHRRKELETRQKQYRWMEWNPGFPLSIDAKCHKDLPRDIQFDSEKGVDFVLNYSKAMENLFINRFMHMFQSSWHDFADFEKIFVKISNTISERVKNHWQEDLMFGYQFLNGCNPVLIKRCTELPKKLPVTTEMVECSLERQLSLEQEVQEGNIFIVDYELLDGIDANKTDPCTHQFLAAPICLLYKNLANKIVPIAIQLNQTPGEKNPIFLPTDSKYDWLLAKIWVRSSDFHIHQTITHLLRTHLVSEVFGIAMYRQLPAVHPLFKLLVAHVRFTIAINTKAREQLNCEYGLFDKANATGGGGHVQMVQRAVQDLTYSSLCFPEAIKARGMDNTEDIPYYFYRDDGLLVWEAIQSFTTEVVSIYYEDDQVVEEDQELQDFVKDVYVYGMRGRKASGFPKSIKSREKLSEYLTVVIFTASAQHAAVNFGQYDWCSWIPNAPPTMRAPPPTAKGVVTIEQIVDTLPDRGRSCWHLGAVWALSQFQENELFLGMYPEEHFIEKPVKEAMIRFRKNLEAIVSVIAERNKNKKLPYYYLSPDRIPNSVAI
In short: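 Crude cytosolic enzyme (supernatant) from RBL-1 cells, amount giving net 3300–3800 dpm 5-HETE (9–20 μg cell protein/assay). Enzyme is preincubated 5 min at 37 °C, pH 7.0, with compound (in 5% DMSO/Tris pH 8.5) in phosphate buffer with EDTA, gelatin, glutathione, CaCl2 and 0.012 mM indomethacin. Reaction is started with 0.042 mM final [14C]arachidonic acid and stopped by freezing after 2 min.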

[3] = target: T3, Polyunsaturated fatty acid 5-lipoxygenase (Rattus norvegicus) (UniProt P12527); experiment: Ability to inhibit 5-lipoxygenase by using a crude preparation of the cytosolic enzyme from the rat basophilic leukemia (RBL-1) cell line at a concentration of 25 uM; assay type: cell-based
T3 sequence (whole entry): T2 sequence (P12527 whole entry)

Mus musculus [4] = experiment: Effective dose to inhibit 50% of mouse arachidonic acid induced ear edema assay; assay type: functional; in short: as §1
Mus musculus [5] = experiment: Percentage inhibition of the mouse arachidonic acid induced ear edema assay (AA) at a dose of 100 ug/ear; assay type: functional; in short: as §1
[6] = target: Cyclooxygenase (Bos taurus) (UniProt O62664+O62698); experiment: Ability to inhibit Prostaglandin G/H synthase by using the bovine seminal vesicle enzyme assay on BSV cell line at a concentration of 75 uM; assay type: tissue-based
In short: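 Bovine seminal vesicle cyclooxygenase (40 μg) with Tris pH 8.5 and cofactors (glutathione, epinephrine, EDTA) is chilled on ice. Compound in DMSO diluted with Tris is added, then preincubated 2 min at 37 °C. [14C]arachidonic acid (0.2 μCi/mL in 0.1 mM sodium arachidonate) is added and the reaction runs 10 min. Duplicates are run; values are the percent inhibition at the concentration shown.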

Structure (SMILES) | IC50 (Cyclooxygenase) | IC50 [2] | inhibition [3] | inhibition [6] | Inhibition (Mus musculus [1]) | ED50 (Mus musculus [4]) | Inhibition (Mus musculus [5])
Oc1ccc2ccccc2c1Cc1ccccc1 | 16 µM | 3.9 µM | – | – | 23% | – | –
COc1ccc2c(c1)c(CC(=O)O)c(C)n2C(=O)c1ccc(Cl)cc1 [INDOMETHACIN] | – | – | 47% | – | – | 780 ug ear-1 | 20%
OCCOc1c(Cc2ccccc2)ccc2ccccc12 | – | 40 µM | – | 28% | – | – | 12%
CCOC(=O)c1ccc2ccccc2c1O | – | 25 µM | – | 0% | – | – | 0%
O=C1CCN(c2ccccc2)N1 [PHENIDONE] | – | – | – | 31% | – | 41 ug ear-1 | 58%
CCOC(=O)CCCC(=O)c1ccc2ccccc2c1O | – | – | 23% | 12% | – | – | 13%
COc1c(Cc2ccccc2)ccc2ccccc12 | – | 55 µM | – | 0% | – | – | 5%
CC(=O)Nc1c(Cc2ccccc2)ccc2ccccc12 | – | – | 13% | – | – | – | 8%
O=C(O)c1c(Cc2ccccc2)ccc2ccccc12 | – | – | 2% | 15% | – | – | 0%
O=C(c1ccccc1)c1ccc2ccccc2c1O | – | 20 µM | – | 26% | – | – | 30%
Oc1ccccc1Cc1ccccc1 | – | 63 µM | – | 22% | – | – | 32%

Further compounds by falling IC50 [2], results first:

IC50 (Cyclooxygenase) | IC50 [2] | inhibition [3] | inhibition [6] | Structure (SMILES) | Inhibition (Mus musculus [1]) | ED50 (Mus musculus [4]) | Inhibition (Mus musculus [5])
– | 2.7 µM | – | 27% | CCOC(=O)CCC/C(=N\O)c1ccc2ccccc2c1O | – | – | 29%
– | 0.7 µM | – | 0% | COc1c(OC)c(OC(C)=O)c2cc(Cl)ccc2c1OC(C)=O [LONAPALENE] | – | 100 ug ear-1 | 50%
– | 0.29 µM | – | 16% | O=C1C=C(Cc2ccccc2)C(=O)c2ccccc21 | – | – | 59%
57 µM | 0.25 µM | – | – | OCc1ccccc1/C=C/Cc1cc2c(cc1O)CCO2 | – | 55 ug ear-1 | 52%
18 µM | 0.056 µM | – | – | C=CCc1ccc2ccccc2c1O | – | 4.4 ug ear-1 | 91%
3.4 µM | 0.019 µM | – | – | Oc1c(Cc2ccccc2)ccc2ccccc12 | – | 9.4 ug ear-1 | 82%
18 µM | 0.011 µM | – | – | CCOC(=O)CCCCc1ccc2ccccc2c1O | – | 40 ug ear-1 | 74%
